The species named for one data set is Sus scrofa. Briefly: In vitro inhibition of [14C]-aminopyrine accumulation was determined in gastric vesicles of pig with outside vesicle pH 7. To be noted: Stomach.
The subject of data set [1] is Rattus norvegicus. In words: In vivo inhibition of rat gastric secretion was determined at a dose of 10 uM/kg. The class given is functional, Stomach. In short, it runs like this: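 Pentagastrin-stimulated lumen-perfused rats given a single iv bolus of 10 μmol/kg. Acid output measured in the gastric perfusate. Percent inhibition taken at peak inhibition relative to the secretory plateau immediately before dosing; mean of four rats ± SEM.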

Data set [2] relates to Rattus norvegicus. In words: In vivo antisecretory activity was determined for inhibition of gastric secretion in rat; rats died at doses giving less than 50% inhibition. It is filed as organism-based, Stomach.
In data set [3] the test system is Rattus norvegicus. In words: In vivo antisecretory activity was determined for inhibition of gastric secretion in rat. It is filed as functional. To be noted: Stomach. In short, it runs like this: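 Lumen-perfused rat stimulated with pentagastrin; compound given as iv bolus; acid output measured in gastric perfusate. Percent inhibition taken at peak inhibition versus secretory plateau just before dosing.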

Data set [4] is described as follows: pKa value was determined. It is filed as physicochemical.

Usually IC50 stands for the concentration needed to halve the response being measured. A low value points to greater potency in that assay. The term Inhibition denotes the share of the control response that was lost under treatment. A word on the ED50: it is the midpoint of the dose-response relation. Lower therefore signals an effect at a small dose. One may read the pKa as the pH at which an ionisable group is half protonated. A low value points to a group that gives up its proton readily.

With `COc1cccc2c3c(cnc12)CCCN3c1ccccc1C`, the IC50 in the data set listed under Sus scrofa is 110 nM. In addition, the Inhibition with Rattus norvegicus [1] turned out to be 21%.

For the molecule `COc1ccccc1N1CCc2c(C)nc3c(OC)cccc3c21`, in the data set filed under Sus scrofa, the concentration for half-maximal inhibition (IC50) was 230 nM. For the same molecule, the ED50 result in the data set with Rattus norvegicus [2] was “Toxic”.

`Cc1cccc(C)c1N1CCc2c(C)nc3ccccc3c21` yielded an Inhibition with Rattus norvegicus [1] of 18%.

Molecule `COc1cccc2c3c(c(C)nc12)CCN3c1ccccc1C` came in with an IC50 in the data set listed under Sus scrofa of 36 nM. In addition, in the data set on Rattus norvegicus [3], the 50% effective dose (ED50) stood at 19.8 µmol/kg. For the same molecule, the pKa in data set [4] was found to be 9.5.

The molecule `COc1cccc2c3c(c(C)nc12)CCN3c1ccccc1` had a concentration for half-maximal inhibition (IC50) in the data set listed under Sus scrofa of 84 nM. Also, the ED50 result in the data set on Rattus norvegicus [2] was “Toxic”. In the data set with Rattus norvegicus [1], this molecule gave an Inhibition of 17%.

Take `COc1cccc2c3c(c(C)nc12)CCN3Cc1ccccc1`: the 50% inhibitory concentration (IC50) in the data set filed under Sus scrofa was determined as 1600 nM. Moreover, the 50% effective dose (ED50) result in the data set with Rattus norvegicus [2] is “Toxic”. In the data set on Rattus norvegicus [1], this molecule had an Inhibition of 0%.

In turn, `Cc1ccccc1N1CCc2c(C)nc3c(O)cccc3c21` came in with an IC50 in the data set listed under Sus scrofa of 61 nM. This molecule also displayed an Inhibition in the data set with Rattus norvegicus [1] of 23%.

Consider `COc1cccc2c1nc(C)c1ccn(-c3ccccc3C)c12`, for which half-maximal inhibition in the data set listed under Sus scrofa (IC50) required 34 nM. The same molecule came in with an ED50 with Rattus norvegicus [3] of 7.1 µmol/kg. Further, in data set [4], the pKa was 7.4. In addition, the Inhibition with Rattus norvegicus [1] came out at 48%.

In the data set listed under Sus scrofa, `Cc1ccccc1N1CCc2c(C)nc3ccccc3c21` returned a 50% inhibitory concentration (IC50) of 28 nM. The molecule also showed an Inhibition with Rattus norvegicus [1] of 42%.

`Cc1ccccc1-n1c(S)nc2cnc3ccccc3c21` displayed an IC50 in the data set listed under Sus scrofa above 30000 nM.

In the data set listed under Sus scrofa, `COc1cccc2c3c(c(C)[n+](C)c12)CCN3c1ccccc1C` gave an IC50 of 2400 nM.

Consider `Cc1ccccc1N1CCc2c(C)nc3c(C)cccc3c21`, for which half-maximal inhibition in the data set listed under Sus scrofa (IC50) required 28 nM. In the data set on Rattus norvegicus [1], this molecule registered an Inhibition of 43%.

For `Cc1ccccc1-n1cnc2cnc3ccccc3c21`, the IC50 in the data set listed under Sus scrofa came out at 2230 nM.

As to `COc1ccc(N2CCc3c(C)nc4c(OC)cccc4c32)c(C)c1`, in the data set on Rattus norvegicus [1], the Inhibition stood at 45%.

Take `Cc1ccccc1N1CCc2c(C)nc3c(F)cccc3c21`: in the data set with Rattus norvegicus [1], the Inhibition is reported as 26%.

In the data set with Rattus norvegicus [1], `Cc1cc(O)ccc1N1CCc2c(C)nc3ccccc3c21` displayed an Inhibition of 41%.

In the data set listed under Sus scrofa, `COc1ccc(N2CCc3c(C)nc4ccccc4c32)c(C)c1` displayed an IC50 of 26 nM. In the data set on Rattus norvegicus [1], this molecule returned an Inhibition of 51%.

In the case of `Cc1ccccc1-n1nnc2cnc3ccccc3c21`, the concentration for half-maximal inhibition (IC50) in the data set listed under Sus scrofa was above 30000 nM.

Molecule `Cc1ccccc1N1CCc2c1c1ccccc1[n+]([O-])c2C` displayed an Inhibition in the data set with Rattus norvegicus [1] of 40%.

For the molecule `Cc1nc2c(OCc3ccccc3)cccn2c1CC#N`, half-maximal inhibition in the data set filed under Sus scrofa (IC50) was put at 13 nM. In addition, it took a dose of 0.31 µmol/kg to reach the 50% effect level in the data set with Rattus norvegicus [3] (ED50).

The molecule `CCOC(=O)c1cnc2c(OC)cccc2c1Nc1ccccc1C` had an IC50 in the data set listed under Sus scrofa of 37 nM. The same molecule yielded a 50% effective dose (ED50) in the data set with Rattus norvegicus [3] of 8.2 µmol/kg.

In the data set with Rattus norvegicus [3], `COc1ccc2[nH]c([S+]([O-])Cc3ncc(C)c(OC)c3C)nc2c1` (centres undefined) [OMEPRAZOLE] had a median effective dose (ED50) of 0.45 µmol/kg.

The values above are taken from ChEMBL document CHEMBL1125040, “Reversible inhibitors of the gastric (H+/K+)-ATPase. 1. 1-Aryl-4-methylpyrrolo[3,2-c]quinolines as conformationally restrained analogues of 4-(arylamino)quinolines” (J Med Chem, 1990).
